Our source for the inhibition values is ChEMBL document CHEMBL1250448, “Inhibitor hijacking of Akt activation” (Nat Chem Biol, 2009).

Test [1] has as its target T1, Tyrosine-protein kinase receptor TYRO3 (Homo sapiens) (UniProt Q06418).
T1 sequence (whole entry): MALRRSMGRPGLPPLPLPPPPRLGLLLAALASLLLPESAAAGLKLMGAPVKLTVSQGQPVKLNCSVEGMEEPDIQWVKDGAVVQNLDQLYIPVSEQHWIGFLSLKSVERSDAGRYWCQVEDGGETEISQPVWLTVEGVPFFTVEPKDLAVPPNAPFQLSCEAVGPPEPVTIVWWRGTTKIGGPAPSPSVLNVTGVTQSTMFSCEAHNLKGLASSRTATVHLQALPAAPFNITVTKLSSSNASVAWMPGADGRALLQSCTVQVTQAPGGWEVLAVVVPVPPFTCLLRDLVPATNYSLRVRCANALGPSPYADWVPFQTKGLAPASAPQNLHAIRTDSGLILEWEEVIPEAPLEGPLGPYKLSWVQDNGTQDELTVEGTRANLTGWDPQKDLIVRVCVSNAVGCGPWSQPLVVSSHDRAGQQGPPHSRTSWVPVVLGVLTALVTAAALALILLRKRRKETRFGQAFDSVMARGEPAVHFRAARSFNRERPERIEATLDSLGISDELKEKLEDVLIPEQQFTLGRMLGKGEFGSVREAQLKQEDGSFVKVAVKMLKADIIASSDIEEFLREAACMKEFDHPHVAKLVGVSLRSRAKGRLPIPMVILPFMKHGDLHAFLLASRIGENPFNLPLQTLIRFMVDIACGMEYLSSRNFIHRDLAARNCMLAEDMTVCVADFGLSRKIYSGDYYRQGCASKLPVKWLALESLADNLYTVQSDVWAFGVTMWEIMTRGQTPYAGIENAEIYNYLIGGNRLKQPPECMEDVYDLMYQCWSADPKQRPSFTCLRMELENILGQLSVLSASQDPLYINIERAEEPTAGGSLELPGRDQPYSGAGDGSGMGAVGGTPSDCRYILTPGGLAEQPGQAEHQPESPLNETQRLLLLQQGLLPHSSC
Put plainly: Inhibition of TYRO3 at 1 uM in presence of 10 uM ATP by Select Screen kinase assay relative to untreated control. The method in brief: (§1)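 Commercial SelectScreen profiling panel of 220 purified kinases. Each kinase was tested at a single inhibitor concentration of 1 μM, and activity was expressed as percent inhibition.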

Test [2] has as its target T2, Ephrin type-A receptor 1 (Homo sapiens) (UniProt P21709).
T2 sequence (whole entry): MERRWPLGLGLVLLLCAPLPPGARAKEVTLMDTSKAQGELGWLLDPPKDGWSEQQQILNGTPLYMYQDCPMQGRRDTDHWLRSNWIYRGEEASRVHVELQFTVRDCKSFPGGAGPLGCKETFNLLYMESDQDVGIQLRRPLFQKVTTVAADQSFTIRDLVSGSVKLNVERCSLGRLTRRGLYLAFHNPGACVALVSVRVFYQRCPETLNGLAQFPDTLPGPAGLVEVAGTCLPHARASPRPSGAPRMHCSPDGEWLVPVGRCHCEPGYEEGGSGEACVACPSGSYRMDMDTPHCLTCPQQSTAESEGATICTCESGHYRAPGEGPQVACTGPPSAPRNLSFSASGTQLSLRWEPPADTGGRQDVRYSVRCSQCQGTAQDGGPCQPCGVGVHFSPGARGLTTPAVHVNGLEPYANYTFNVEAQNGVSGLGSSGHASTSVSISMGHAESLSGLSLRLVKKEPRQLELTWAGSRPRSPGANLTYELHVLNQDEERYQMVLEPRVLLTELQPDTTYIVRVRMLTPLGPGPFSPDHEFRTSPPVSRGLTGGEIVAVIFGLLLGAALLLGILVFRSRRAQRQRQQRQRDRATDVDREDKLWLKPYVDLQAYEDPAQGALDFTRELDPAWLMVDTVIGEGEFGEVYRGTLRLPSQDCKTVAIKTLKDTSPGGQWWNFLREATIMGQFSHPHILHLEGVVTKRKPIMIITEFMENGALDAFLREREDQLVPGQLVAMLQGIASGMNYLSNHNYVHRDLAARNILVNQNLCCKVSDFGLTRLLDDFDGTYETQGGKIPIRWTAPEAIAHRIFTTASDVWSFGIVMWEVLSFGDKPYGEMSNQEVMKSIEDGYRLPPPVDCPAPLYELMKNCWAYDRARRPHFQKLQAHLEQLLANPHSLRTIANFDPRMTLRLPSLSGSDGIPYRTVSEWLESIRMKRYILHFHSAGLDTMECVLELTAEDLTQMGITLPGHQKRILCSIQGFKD
The experiment in a line: Inhibition of EPHA1 at 1 uM in presence of 10 uM ATP by Select Screen kinase assay relative to untreated control. The method in brief: (§2)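 Single-point screen at 1 μM against a panel of 220 purified kinases, run by Invitrogen staff as a SelectScreen profiling service. Read-out is percent inhibition of kinase activity.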

Test [3] concerns the target Ephrin type-A receptor 5 (Homo sapiens) (UniProt P54756). The experiment in a line: Inhibition of EPHA5 at 1 uM in presence of 10 uM ATP by Select Screen kinase assay relative to untreated control. The method in brief:
as §2

Test [4] deals with T3, MAP kinase-activated protein kinase 5 (Homo sapiens) (UniProt Q8IW41).
T3 sequence (whole entry): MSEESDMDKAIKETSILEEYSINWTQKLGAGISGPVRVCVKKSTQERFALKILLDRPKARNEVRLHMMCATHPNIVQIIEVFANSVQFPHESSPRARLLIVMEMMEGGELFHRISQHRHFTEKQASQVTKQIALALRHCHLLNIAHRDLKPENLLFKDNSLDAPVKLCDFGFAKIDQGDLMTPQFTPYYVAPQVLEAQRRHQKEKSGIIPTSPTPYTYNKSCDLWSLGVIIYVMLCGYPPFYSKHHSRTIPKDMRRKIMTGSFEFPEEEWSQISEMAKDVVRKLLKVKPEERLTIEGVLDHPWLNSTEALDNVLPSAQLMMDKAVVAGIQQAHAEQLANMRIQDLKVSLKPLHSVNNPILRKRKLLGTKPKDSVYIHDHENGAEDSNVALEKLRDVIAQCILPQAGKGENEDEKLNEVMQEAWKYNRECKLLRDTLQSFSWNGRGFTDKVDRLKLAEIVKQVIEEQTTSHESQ
The experiment in a line: Inhibition of MAPKAPK5 at 1 uM in presence of 10 uM ATP by Select Screen kinase assay relative to untreated control. The method in brief: (§3)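 Single-concentration profiling at 1 μM against a panel of 220 purified kinases, run as an outsourced SelectScreen kinase profiling service. Activity is expressed as percent inhibition.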

The target of test [5] is Macrophage-stimulating protein receptor (Homo sapiens) (UniProt Q04912). The experiment in a line: Inhibition of MST1R at 1 uM in presence of 10 uM ATP by Select Screen kinase assay relative to untreated control. The method in brief:
as §3

Test [6] addresses Serine/threonine-protein kinase Nek4 (Homo sapiens) (UniProt P51957). Put plainly: Inhibition of NEK4 at 1 uM in presence of 100 uM ATP by Select Screen kinase assay relative to untreated control. The method in brief: as §3
Test [7] addresses Serine/threonine-protein kinase PLK1 (Homo sapiens) (UniProt P53350). The experiment in a line: Inhibition of PLK1 at 1 uM in presence of 10 uM ATP by Select Screen kinase assay relative to untreated control. The method in brief: as §1

Serine/threonine-protein kinase PLK1 (Homo sapiens), sequence (P53350 whole entry): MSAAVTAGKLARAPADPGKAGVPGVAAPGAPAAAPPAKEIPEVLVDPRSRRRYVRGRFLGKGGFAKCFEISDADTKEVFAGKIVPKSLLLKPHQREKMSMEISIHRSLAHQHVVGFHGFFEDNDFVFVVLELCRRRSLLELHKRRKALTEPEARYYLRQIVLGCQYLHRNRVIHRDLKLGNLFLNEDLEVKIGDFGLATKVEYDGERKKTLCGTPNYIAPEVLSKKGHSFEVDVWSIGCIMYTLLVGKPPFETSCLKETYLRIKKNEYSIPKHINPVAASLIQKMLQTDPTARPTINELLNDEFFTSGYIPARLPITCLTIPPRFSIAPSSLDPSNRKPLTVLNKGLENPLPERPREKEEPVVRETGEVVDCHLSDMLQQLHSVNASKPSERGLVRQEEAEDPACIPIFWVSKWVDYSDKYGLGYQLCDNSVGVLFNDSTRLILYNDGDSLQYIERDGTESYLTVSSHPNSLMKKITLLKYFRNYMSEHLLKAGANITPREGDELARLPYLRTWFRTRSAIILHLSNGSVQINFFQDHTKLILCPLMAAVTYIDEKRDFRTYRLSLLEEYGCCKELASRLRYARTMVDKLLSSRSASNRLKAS
Ephrin type-A receptor 5 (Homo sapiens), sequence (P54756 whole entry): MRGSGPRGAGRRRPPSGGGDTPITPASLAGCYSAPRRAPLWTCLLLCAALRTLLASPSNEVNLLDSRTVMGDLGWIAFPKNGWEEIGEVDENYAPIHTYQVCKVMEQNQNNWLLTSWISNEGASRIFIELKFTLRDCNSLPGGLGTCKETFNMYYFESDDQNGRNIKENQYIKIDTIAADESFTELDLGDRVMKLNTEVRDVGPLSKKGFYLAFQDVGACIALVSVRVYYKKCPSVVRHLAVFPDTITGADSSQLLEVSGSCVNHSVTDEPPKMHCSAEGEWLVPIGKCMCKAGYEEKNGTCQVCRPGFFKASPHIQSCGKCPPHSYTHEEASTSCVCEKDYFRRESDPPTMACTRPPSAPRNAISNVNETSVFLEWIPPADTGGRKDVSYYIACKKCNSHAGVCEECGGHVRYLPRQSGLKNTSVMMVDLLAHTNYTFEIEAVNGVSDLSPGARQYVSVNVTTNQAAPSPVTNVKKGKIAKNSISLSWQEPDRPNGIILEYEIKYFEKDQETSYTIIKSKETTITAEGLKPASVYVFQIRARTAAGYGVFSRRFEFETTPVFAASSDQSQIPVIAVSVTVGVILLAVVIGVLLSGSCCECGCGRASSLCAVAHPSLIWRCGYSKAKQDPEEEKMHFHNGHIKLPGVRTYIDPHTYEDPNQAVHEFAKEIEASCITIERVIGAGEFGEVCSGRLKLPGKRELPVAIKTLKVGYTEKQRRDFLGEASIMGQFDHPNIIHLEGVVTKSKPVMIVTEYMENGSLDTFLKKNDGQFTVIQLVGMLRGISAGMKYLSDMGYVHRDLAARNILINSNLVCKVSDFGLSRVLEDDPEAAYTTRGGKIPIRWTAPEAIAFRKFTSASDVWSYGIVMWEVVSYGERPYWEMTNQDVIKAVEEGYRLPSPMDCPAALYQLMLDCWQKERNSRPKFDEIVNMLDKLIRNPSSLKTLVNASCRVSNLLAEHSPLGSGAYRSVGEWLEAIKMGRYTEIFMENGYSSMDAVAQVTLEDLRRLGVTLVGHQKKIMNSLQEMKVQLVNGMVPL
Macrophage-stimulating protein receptor (Homo sapiens), sequence (Q04912 25-304 limits assumed): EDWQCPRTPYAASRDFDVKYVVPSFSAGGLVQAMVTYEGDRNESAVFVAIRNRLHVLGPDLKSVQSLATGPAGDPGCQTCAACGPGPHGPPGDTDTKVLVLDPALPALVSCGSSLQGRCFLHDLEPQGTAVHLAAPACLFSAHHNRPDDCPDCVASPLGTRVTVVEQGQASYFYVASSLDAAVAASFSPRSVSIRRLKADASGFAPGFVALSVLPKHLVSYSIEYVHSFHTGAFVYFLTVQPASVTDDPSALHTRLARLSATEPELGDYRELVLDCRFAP
Macrophage-stimulating protein receptor (Homo sapiens), sequence (Q04912 310-1400 limits assumed): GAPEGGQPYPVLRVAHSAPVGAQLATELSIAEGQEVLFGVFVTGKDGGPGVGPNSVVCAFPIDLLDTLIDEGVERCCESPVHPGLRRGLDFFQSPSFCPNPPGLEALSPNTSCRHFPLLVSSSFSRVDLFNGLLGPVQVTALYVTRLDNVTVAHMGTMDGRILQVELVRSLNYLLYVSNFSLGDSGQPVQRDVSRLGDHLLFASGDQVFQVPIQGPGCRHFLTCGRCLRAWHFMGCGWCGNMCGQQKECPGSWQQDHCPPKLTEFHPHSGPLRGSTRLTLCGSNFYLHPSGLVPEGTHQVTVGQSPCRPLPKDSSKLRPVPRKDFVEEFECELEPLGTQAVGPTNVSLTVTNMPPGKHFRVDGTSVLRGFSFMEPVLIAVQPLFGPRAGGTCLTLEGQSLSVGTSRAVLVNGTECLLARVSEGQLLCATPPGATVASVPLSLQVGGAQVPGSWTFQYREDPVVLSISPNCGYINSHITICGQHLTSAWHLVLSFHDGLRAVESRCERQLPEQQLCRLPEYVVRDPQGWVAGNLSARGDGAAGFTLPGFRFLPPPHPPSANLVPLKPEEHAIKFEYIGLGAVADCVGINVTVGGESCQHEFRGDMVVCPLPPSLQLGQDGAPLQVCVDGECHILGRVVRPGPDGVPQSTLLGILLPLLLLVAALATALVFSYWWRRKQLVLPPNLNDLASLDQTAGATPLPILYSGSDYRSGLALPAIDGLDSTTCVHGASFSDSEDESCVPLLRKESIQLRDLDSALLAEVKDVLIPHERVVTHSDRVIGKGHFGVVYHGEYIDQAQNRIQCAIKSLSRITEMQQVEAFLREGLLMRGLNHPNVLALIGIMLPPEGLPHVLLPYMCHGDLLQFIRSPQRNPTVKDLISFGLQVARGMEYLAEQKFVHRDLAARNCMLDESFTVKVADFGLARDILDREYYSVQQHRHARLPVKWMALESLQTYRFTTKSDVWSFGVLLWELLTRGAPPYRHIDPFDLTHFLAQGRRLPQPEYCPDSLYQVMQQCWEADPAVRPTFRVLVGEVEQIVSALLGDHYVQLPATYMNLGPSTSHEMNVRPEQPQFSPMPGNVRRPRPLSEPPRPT
Serine/threonine-protein kinase Nek4 (Homo sapiens), sequence (P51957 whole entry, looked up): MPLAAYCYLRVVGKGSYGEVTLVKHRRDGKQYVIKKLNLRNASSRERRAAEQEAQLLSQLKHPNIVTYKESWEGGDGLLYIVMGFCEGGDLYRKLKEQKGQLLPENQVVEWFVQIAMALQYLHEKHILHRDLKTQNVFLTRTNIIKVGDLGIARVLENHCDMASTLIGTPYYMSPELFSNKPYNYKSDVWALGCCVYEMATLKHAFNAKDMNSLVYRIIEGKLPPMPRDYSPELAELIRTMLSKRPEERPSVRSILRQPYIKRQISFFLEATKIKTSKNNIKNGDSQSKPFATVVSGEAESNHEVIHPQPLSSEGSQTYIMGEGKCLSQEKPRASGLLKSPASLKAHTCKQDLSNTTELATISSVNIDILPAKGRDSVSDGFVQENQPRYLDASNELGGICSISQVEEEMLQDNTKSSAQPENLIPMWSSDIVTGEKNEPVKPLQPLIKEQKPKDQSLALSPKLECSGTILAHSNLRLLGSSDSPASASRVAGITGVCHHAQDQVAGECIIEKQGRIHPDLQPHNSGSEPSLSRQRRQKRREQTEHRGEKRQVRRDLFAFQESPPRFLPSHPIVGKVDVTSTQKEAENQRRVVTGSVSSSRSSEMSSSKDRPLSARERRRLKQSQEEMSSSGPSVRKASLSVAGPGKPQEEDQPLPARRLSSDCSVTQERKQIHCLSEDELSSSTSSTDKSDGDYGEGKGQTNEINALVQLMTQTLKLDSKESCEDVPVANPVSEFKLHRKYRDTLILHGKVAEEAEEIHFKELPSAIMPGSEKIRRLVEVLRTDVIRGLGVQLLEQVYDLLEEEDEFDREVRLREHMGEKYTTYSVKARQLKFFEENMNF

Regarding `O=C(NCCCNc1nc(Nc2cccc(NC(=O)N3CCCC3)c2)ncc1I)c1cccs1`, the inhibition – broadly, the change of the read-out against control, counted positive when it falls – was found to be 42% in test [1]; 13% in test [2]; 18% in test [3]; 1% in test [4]; 17% in test [5]; 24% in test [6]. For the same compound, the inhibition in test [7] is 14%.
On to `COc1ccccc1N1CCN(c2ncnc3[nH]nc(Br)c23)CC1`, for which the inhibition in test [1] was 37%; in test [2], 13%; in test [3], 11%; in test [4] it was 4%; in test [5] it was -4%; in test [6], 10%. The inhibition in test [7] came to 12%.
Regarding `Cc1n[nH]c2ccc(-c3cncc(OC[C@@H](N)Cc4c[nH]c5ccccc45)c3)cc12`, the inhibition in test [1] was 14%; in test [2], -1%; in test [3], 1%; in test [4], 10%; in test [5], 10%; in test [6], 41%. Also, the inhibition in test [7] came to 1%.
